Test results from ChEMBL document CHEMBL4689842, “EUbOPEN Chemogenomics Library wave 1” (2021).

Tested on: U2OS
Experiment: Multiplex assay against U2OS
Type: toxicity, cell-based
Details: human
Outline: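 Cells stained live at seeding with Hoechst33342, BioTracker Green Microtubule Cytoskeleton Dye, MitoTracker Red and Annexin V Alexa Fluor 680 were imaged on a CQ1 microscope at 37°C and 5% CO2 after compound addition. Their classification by CellPathfinder machine-learning gating ran from Hoechst high-intensity objects versus normal cells, to healthy, pyknosed or fragmented nuclei among normal cells, to mitotic or apoptotic among pyknosed cells. Tubulin, mitochondrial-mass and membrane-permeability phenotypes are per cents of healthy-nucleus cells.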

[1] = 12 h, 1 µM, compound concentration 1 uM, replicate 1
[2] = 12 h, 1 µM, compound concentration 1 uM, replicate 2
[3] = 12 h, 10 µM, compound concentration 10 uM, replicate 1
[4] = 12 h, 10 µM, compound concentration 10 uM, replicate 2
[5] = 24 h, 1 µM, compound concentration 1 uM, replicate 1
[6] = 24 h, 1 µM, compound concentration 1 uM, replicate 2
[7] = 24 h, 10 µM, compound concentration 10 uM, replicate 1
[8] = 24 h, 10 µM, compound concentration 10 uM, replicate 2

C=CC(=O)Nc1cccc(Oc2nc(Nc3ccc(N4CCN(C)CC4)cc3OC)ncc2Cl)c1
Population Apoptotic (%) [1]: 67% | Population Fragmented Nuclei (%) [1]: 27% | Population Healthy Nuclei (%) [1]: 36% | Population Hoechst High Intensity Objects (%) [1]: 8% | Population Membrane Permeable-Phenotype (%) [1]: 17% | Population Mitochondria Different-Phenotype (%) [1]: 74% | Population Mitotic Cells (%) [1]: 32% | Population Normal (%) [1]: 92% | Population Pyknosed Nuclei (%) [1]: 36% | Population Tubulin-Different-Phenotype (%) [1]: 96% | Total Cell Count [1]: 140 | Population Apoptotic (%) [2]: 73% | Population Fragmented Nuclei (%) [2]: 32% | Population Healthy Nuclei (%) [2]: 26% | Population Hoechst High Intensity Objects (%) [2]: 13% | Population Membrane Permeable-Phenotype (%) [2]: 19% | Population Mitochondria Different-Phenotype (%) [2]: 80% | Population Mitotic Cells (%) [2]: 26% | Population Normal (%) [2]: 86% | Population Pyknosed Nuclei (%) [2]: 41% | Population Tubulin-Different-Phenotype (%) [2]: 100% | Total Cell Count [2]: 107 | Population Apoptotic (%) [3]: 58% | Population Fragmented Nuclei (%) [3]: 5% | Population Healthy Nuclei (%) [3]: 82% | Population Hoechst High Intensity Objects (%) [3]: 1% | Population Membrane Permeable-Phenotype (%) [3]: 35% | Population Mitochondria Different-Phenotype (%) [3]: 7% | Population Mitotic Cells (%) [3]: 41% | Population Normal (%) [3]: 98% | Population Pyknosed Nuclei (%) [3]: 12% | Population Tubulin-Different-Phenotype (%) [3]: 21% | Total Cell Count [3]: 152 | Population Apoptotic (%) [4]: 25% | Population Fragmented Nuclei (%) [4]: 16% | Population Healthy Nuclei (%) [4]: 79% | Population Hoechst High Intensity Objects (%) [4]: 13% | Population Membrane Permeable-Phenotype (%) [4]: 43% | Population Mitochondria Different-Phenotype (%) [4]: 16% | Population Mitotic Cells (%) [4]: 75% | Population Normal (%) [4]: 86% | Population Pyknosed Nuclei (%) [4]: 4% | Population Tubulin-Different-Phenotype (%) [4]: 22% | Total Cell Count [4]: 113 | Population Apoptotic (%) [5]: 91% | Population Fragmented Nuclei (%) [5]: 21% | Population Hoechst High Intensity Objects (%) [5]: 12% | Population Membrane Permeable-Phenotype (%) [5]: 70% | Population Mitochondria Different-Phenotype (%) [5]: 100% | Population Mitotic Cells (%) [5]: 8% | Population Normal (%) [5]: 87% | Population Pyknosed Nuclei (%) [5]: 61% | Total Cell Count [5]: 160 | Population Apoptotic (%) [6]: 92% | Population Fragmented Nuclei (%) [6]: 35% | Population Healthy Nuclei (%) [6]: 17% | Population Hoechst High Intensity Objects (%) [6]: 14% | Population Membrane Permeable-Phenotype (%) [6]: 93% | Population Mitochondria Different-Phenotype (%) [6]: 93% | Population Mitotic Cells (%) [6]: 7% | Population Normal (%) [6]: 85% | Population Pyknosed Nuclei (%) [6]: 47% | Population Tubulin-Different-Phenotype (%) [6]: 100% | Total Cell Count [6]: 131 | Population Apoptotic (%) [7]: 62% | Population Fragmented Nuclei (%) [7]: 5% | Population Healthy Nuclei (%) [7]: 89% | Population Hoechst High Intensity Objects (%) [7]: 3% | Population Membrane Permeable-Phenotype (%) [7]: 29% | Population Mitochondria Different-Phenotype (%) [7]: 9% | Population Mitotic Cells (%) [7]: 37% | Population Normal (%) [7]: 96% | Population Pyknosed Nuclei (%) [7]: 5% | Population Tubulin-Different-Phenotype (%) [7]: 18% | Total Cell Count [7]: 182 | Population Apoptotic (%) [8]: 66% | Population Fragmented Nuclei (%) [8]: 10% | Population Healthy Nuclei (%) [8]: 84% | Population Hoechst High Intensity Objects (%) [8]: 16% | Population Membrane Permeable-Phenotype (%) [8]: 27% | Population Mitochondria Different-Phenotype (%) [8]: 17% | Population Mitotic Cells (%) [8]: 33% | Population Normal (%) [8]: 83% | Population Tubulin-Different-Phenotype (%) [8]: 17% | Total Cell Count [8]: 120
